One experiment concerns tunicate LXR. The following applies: ref Reschly et al. 2008; cited from earlier work.
The next experiment has as its target T1, L. erinacea LXRβ (Leucoraja erinacea, UniProt A0A1S6EKM5).
T1 sequence (A0A1S6EKM5 2-271): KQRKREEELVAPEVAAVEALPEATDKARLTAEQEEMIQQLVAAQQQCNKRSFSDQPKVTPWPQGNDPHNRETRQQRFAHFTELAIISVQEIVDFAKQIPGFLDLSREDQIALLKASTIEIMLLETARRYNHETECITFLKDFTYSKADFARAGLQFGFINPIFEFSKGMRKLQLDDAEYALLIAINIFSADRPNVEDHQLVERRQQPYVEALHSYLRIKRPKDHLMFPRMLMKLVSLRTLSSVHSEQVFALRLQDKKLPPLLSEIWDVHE
The experiment can be described thus: GAL4-LBD chimeric receptor luciferase transactivation assay in COS-1 cells. The following applies: all tested concentrations, P < 0.001. Format: cell-based. Summed up:
(§1)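 The receptor's ligand-binding domain plus hinge was fused to the GAL4 DBD in pBIND. COS-1 cells were seeded 24 h before lipofection with 500 ng receptor plasmid and 1,000 ng GAL4UAS-luc2P reporter. After 5 h, medium became phenol red-free DMEM/10% charcoal-stripped FBS with compound in DMSO (oxysterols 10^1–10^5.5 nM). Dual-luciferase was read 24 h post-transfection, in triplicate over three experiments, as mean ± SE. EC50 came from sigmoidal dose–response curves. Normalized fold activation was compared by one-way ANOVA/Holm–Sidak.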

The target of the next experiment is T2, L. erinacea LXRα (Leucoraja erinacea, UniProt A0A1S6EKM1).
T2 sequence (A0A1S6EKM1 181-451): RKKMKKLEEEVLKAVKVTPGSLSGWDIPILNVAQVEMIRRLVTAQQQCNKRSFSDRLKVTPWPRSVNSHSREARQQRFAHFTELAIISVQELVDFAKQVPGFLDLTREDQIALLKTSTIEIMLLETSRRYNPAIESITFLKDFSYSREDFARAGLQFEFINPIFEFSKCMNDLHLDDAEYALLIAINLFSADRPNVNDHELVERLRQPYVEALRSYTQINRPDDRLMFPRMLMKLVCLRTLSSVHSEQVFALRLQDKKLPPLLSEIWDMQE
The experiment is described as above. It is filed as cell-based. Conditions: all tested concentrations, P < 0.001. Summed up:
as §1

In a further experiment the target is T3, L. japonicum LXR (Lethenteron camtschaticum, UniProt A0A1S6EKM6).
T3 sequence (A0A1S6EKM6 89-387): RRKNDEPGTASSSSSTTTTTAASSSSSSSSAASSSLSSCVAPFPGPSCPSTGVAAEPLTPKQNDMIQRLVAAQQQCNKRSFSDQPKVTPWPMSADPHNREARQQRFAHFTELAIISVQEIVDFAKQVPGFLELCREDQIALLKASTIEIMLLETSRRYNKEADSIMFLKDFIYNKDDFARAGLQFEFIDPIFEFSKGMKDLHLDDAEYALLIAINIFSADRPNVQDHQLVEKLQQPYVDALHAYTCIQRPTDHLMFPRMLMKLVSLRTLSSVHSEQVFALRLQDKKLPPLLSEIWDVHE
The description is as above. It is filed as cell-based. Summed up:
as §1

A further experiment deals with LXRα. The following applies: human and mouse LXRs; ref Reschly et al. 2008; cited from earlier work.
Another experiment concerns LXRβ. Conditions: human and mouse LXRs; ref Reschly et al. 2008; cited from earlier work.
For another experiment, the target named is T4, B. lanceolatum LXR (Branchiostoma lanceolatum, UniProt A0A8J9ZB24).
T4 sequence (A0A8J9ZB24 168-437): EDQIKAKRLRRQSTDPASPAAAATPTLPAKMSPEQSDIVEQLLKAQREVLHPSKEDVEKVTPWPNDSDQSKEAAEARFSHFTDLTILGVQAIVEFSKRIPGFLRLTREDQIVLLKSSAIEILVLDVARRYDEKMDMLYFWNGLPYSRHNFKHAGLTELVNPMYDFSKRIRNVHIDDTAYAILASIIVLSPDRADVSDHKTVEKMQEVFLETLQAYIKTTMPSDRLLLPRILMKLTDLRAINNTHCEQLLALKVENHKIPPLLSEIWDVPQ
The experiment can be described thus: GAL4-LBD chimeric receptor luciferase transactivation assay in COS-1 cells. It is filed as cell-based. Summed up: as §1

With `C[C@]12CC[C@@H](O)C[C@@H]1CC[C@@H]1[C@@H]2CC[C@]2(C)C=CC[C@@H]12` [androstenol], in the experiment with tunicate LXR, the “activation of tunicate LXR (in words)” value was “induced”.
Consider `C[C@@]12CCC[C@H]1[C@@H]1CC[C@H]3C[C@@H](O)CC[C@]3(C)[C@H]1CC2` [androstanol], for which the “activation of tunicate LXR (in words)” value in the experiment on tunicate LXR is listed as “induced”.
Take `O=S(=O)(c1ccccc1)N(CC(F)(F)F)c1ccc(C(O)(C(F)(F)F)C(F)(F)F)cc1` [T0901317]: the “agonistic response, little skate LXRβ (in words)” value at L. erinacea LXRβ is recorded as “significant activations”. Also, the “agonistic response, little skate LXRα (in words)” value at L. erinacea LXRα is “significant activations”. The “transcriptional activation of lamprey LXR (in words)” value on L. japonicum LXR was “significant activations”.
Consider `C[C@H](CC[C@@H]1OC1(C)C)[C@H]1CC[C@H]2[C@@H]3CC=C4C[C@@H](O)CC[C@]4(C)[C@H]3CC[C@]12C` [24,25-EC, 24(S),25-epoxycholesterol], for which, on L. japonicum LXR, the “transcriptional activation of lamprey LXR (in words)” value is reported as “strongly induced”. Besides, the “activation of LXRα (in words)” value in the experiment on LXRα is listed as “robustly activated”. Further, the “activation of LXRβ (in words)” value with LXRβ is “robustly activated”.
Take `C[C@H](CCCC(C)(C)O)[C@H]1CC[C@H]2[C@@H]3CC=C4C[C@@H](O)CC[C@]4(C)[C@H]3CC[C@]12C` [25-HC, 25-hydroxycholesterol]: at L. japonicum LXR, the “transcriptional activation of lamprey LXR (in words)” value was “prominent and statistically significant (P < 0.001), yet only at higher concentrations”. Further, in the experiment on LXRα, the “activation of LXRα (in words)” value is given as “lower transcriptional responses”. Besides, in the experiment with LXRβ, the “activation of LXRβ (in words)” value is “lower transcriptional responses”.
Consider `CC(C)[C@@H](O)CC[C@@H](C)[C@H]1CC[C@H]2[C@@H]3CC=C4C[C@@H](O)CC[C@]4(C)[C@H]3CC[C@]12C` [24-HC, 24(S)-hydroxycholesterol], for which the “transcriptional activation of lamprey LXR (in words)” value on L. japonicum LXR is “strongly induced”. The “transcriptional activation of amphioxus LXR (in words)” value at B. lanceolatum LXR is reported as “residually, but significantly, activated”. Further, in the experiment with LXRα, the “activation of LXRα (in words)” value was “robustly activated”. Also, the “activation of LXRβ (in words)” value in the experiment with LXRβ is given as “robustly activated”.
For the molecule `O=Cc1c2[nH]c3ccccc3c2cc2[nH]c3ccccc3c12` [6-Formylindolo(3,2-b)carbazole], the “activation of tunicate LXR (in words)” value with tunicate LXR was “strongly activated”.

The values above are taken from publication PMC5381633 (Genome Biology and Evolution, 2017).
